Bioassay records deposited in PubChem BioAssay by several laboratories.
This is a sample that favours compounds with a hit; in the whole collection about 1.5% have one here.
Runt-CBFb FRET – blocks binding of human RUNX1 Runt domain to CBFb. 220,000 tested, 0.46% active. inhibition, % at 20 µM. Cerulean-Runt/Venus-CBFb FRET ratio 530/480, 1 h. Q01196+Q13951;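 active = inhibition over about 50% at 20 µM in the single-dose screen, limit read from the data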
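test system = Cerulean-tagged RUNX1 Runt domain (FRET donor) fusion protein | reagent = Venus-CBFb binding partner, 100 nM | incubation = protein complex preformed 1 h, compound exposure 1 h, room temperature, dark | detection = FRET fluorescence | read-out basis = loss of energy transfer signal | controls = 5 µM unlabeled CBFb as full-inhibition high control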
CaV13 ICDI inh – Primary screen for inhibitors of IQ motif and Ca2+-dependent inactivation inhibitor domain binding in CACNA1D, Förster resonance energy transfer in living cells, …; 340,000 tested, 0.098% active; inhibition, % at 12.3 µM; AID 743397; HEK cells, CFP/YFP FRET ICDI-IQ, plate reader, 10 min; percent FRET-ratio fall versus neutral wells;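 active = mean replicate inhibition of at least 30% and at least 1% of replicates passing that level; inconclusive = only one of the two criteria is met; inactive = neither criterion is met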
Hck-Nef inh – human Hck-Nef kinase inhibition | Recombinant Hck-YEEI plus Nef, Z-Lyte FRET kinase assay | 220,000 tested, 0.68% active | inhibition, % at 20 µM;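 active = Hck-Nef kinase inhibition above about 50%, limit read from the data; inactive = inhibition below that limit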
Target sequence (P08631 whole entry, looked up): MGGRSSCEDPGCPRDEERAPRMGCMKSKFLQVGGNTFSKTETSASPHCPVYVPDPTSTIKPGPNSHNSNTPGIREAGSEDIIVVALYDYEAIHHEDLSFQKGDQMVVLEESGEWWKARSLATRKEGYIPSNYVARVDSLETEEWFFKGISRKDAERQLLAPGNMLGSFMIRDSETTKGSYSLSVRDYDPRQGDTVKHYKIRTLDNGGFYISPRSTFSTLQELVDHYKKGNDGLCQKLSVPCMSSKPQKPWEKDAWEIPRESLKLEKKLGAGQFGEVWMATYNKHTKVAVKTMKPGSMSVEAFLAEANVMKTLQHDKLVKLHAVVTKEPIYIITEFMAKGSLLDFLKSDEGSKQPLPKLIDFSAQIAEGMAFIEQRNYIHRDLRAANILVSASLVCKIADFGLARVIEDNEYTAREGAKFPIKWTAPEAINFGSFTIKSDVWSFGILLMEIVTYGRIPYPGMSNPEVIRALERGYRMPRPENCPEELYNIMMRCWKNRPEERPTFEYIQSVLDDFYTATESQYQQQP
Runt-SMMHC FRET – inhibitors of human RUNX1 Runt domain binding to CBFb-SMMHC. 220,000 tested, 0.74% active. Cerulean-Runt/Venus-CBFb-SMMHC FRET ratio 530/480, 1 h. inhibition, % at 20 µM. Q01196+Q13951;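 active = mean inhibition across duplicate retests at 20 µM reaching about 50%, limit read from the data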;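 also: inhibitors lower the FRET ratio by blocking Runt binding to CBFb-SMMHC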
RanGTP-Imp inh – inhibitors of RanGTP-importin-beta interaction, primary screen, biochemical, FRET, CFP-Ran, YFP-importin-beta, homogeneous. cell-free CFP-Ran/YFP-importin-beta FRET ratio. inhibition, % (concentration not given with the values). 300,000 tested, 1.1% active. AID 2216;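 active = more than half of the replicate wells show a fall in the fluorescence ratio signal beyond about 16%, limit read from the data, passing the limit was not always enough; inconclusive = exactly half of the replicate wells pass the set limit; inactive = fewer than half of replicates pass the limit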
A number is an active result; - = inactive; ? = inconclusive; . = not tested or not shown; + = active, no number.

SMILES	Runt-CBFb FRET	CaV13 ICDI inh	Hck-Nef inh	Runt-SMMHC FRET	RanGTP-Imp inh
COCCn1c(-c2ccc(SC)cc2)nc2c1c(=O)[nH]c(=O)n2CC(C)C	.	-	.	.	-
CCCCN(C)CC(O)Cn1cc(/C=C/C(=O)c2ccc(OCC)cc2)c2ccccc21 (stereo unspecified)	.	.	.	.	25
CC(=O)c1cc2c(s1)-c1cc(F)ccc1OC2	-	-	-	88.1	-
Cc1ccc(C(=O)Nc2c3c(nn2C(C)(C)C)CS(=O)(=O)C3)cc1C	98.1	-	-	-	-
Cc1ccc(S(=O)(=O)c2cc3c(=O)n4cccc(C)c4nc3n(CC3CCCO3)c2=N)cc1 (stereo unspecified)	112.3	.	.	-	.
O=C(CCn1c(=O)c2ccccc2n(Cc2cc(=O)n3ccccc3n2)c1=O)NCc1ccco1	-	-	-	-	-
CSc1ccccc1C(=O)Nc1cccc([N+](=O)[O-])c1	-	-	-	-	-
COc1ccccc1N1CCN(CC(O)COc2c(OC)cccc2OC)CC1 (stereo unspecified)	-	-	-	-	24
CC[N+]1(CC)CC2=Cc3c(ccc4ccccc34)C(C)C2C1 (stereo unspecified)	-	-	-	-	-
O=C1NC(=S)S/C1=C\c1ccc(SCc2ccco2)o1	-	.	84.9	-	.
CCN1CCN(C(=S)c2ccc(Br)cc2)CC1	-	-	-	-	-
O=C(O)c1cccc(S(=O)(=O)NNc2ccccc2C(F)(F)F)c1	.	-	.	.	-
CCN1C(=O)c2cccc3c(S(=O)(=O)NCc4cccnc4)ccc1c23	-	-	-	57	23
CCCn1c2ccccc2c2cnn(CC(=O)NC(C)CC)c(=O)c21 (stereo unspecified)	.	-	.	.	-
Oc1ccc(N=C/C=C/c2cccc(Br)c2)cc1-c1nc2ccccc2s1	-	.	-	-	37.8
CCOc1ccc2nc(NCCCNS(=O)(=O)c3ccc(F)cc3)c(C#N)cc2c1	.	33.0	-	.	131.9
CC(/C=C1\SC(=S)N(C(C(=O)O)c2ccccc2)C1=O)=C\c1ccccc1 (stereo unspecified)	-	-	75	-	-
N=c1c(C(=O)NCCN2CCOCC2)cc2c(=O)n3ccccc3nc2n1CCCN1CCOCC1	.	-	.	.	144.7
CC(C)(C)NCCOc1ccc2ccccc2c1	-	-	-	-	31.7
CCOC(=O)N1CCN(CCC(=O)Nc2cc(OC)cc(OC)c2)CC1	-	-	-	-	-
N=c1c(S(=O)(=O)c2ccc(Cl)cc2)cc2c(=O)n3ccccc3nc2n1CCN1CCOCC1	90	-	-	63	-
COCCCNC(=O)c1c(N)n(-c2cccc(S(N)(=O)=O)c2)c2nc3ccccc3nc12	91.5	.	64.5	61.6	104.1
CCNc1nc2nc3ccc(C)cn3c(=O)c2cc1C(=O)NCC1CCCO1 (stereo unspecified)	-	+	+	90.9	184.6
Cc1cccc(NCN2C(=O)c3ccncc3C2=O)n1	-	-	-	-	19
Cc1ccc(C)n1-c1cc(S(=O)(=O)N2CCOCC2)ccc1N1CCCC1	-	-	-	-	33
SMILES	Runt-CBFb FRET	CaV13 ICDI inh	Hck-Nef inh	Runt-SMMHC FRET	RanGTP-Imp inh
COc1ccc(OC)c(C2=C/C(=C/c3ccccn3)C(=O)O2)c1	-	-	-	-	-
CCN1CCc2c(sc(NC(=O)c3ccc(S(=O)(=O)N(CC)c4ccccc4)cc3)c2C(N)=O)C1	.	-	.	.	72
C=CCN(CC=C)c1nc2ccccc2nc1C(C#N)C(=O)OCCOC (stereo unspecified)	-	-	-	61	20
CCOc1ccc(C2N(c3ccc(F)cc3)C(=O)C3CCCN32)cc1OC (stereo unspecified)	-	-	-	-	21.2
Cc1ccc(S(=O)(=O)c2c(N)n(CCC(C)C)c3nc4ccccc4nc23)cc1	-	-	-	-	-
Nc1nccc(NCCSCc2ccccc2)n1	.	-	.	.	.
CCOC(=O)c1c(NC(=O)OC)sc2c1CCC2	-	-	-	-	-
CCOCCCn1c(=N)c(S(=O)(=O)c2ccccc2)cc2c(=O)n3cc(C)ccc3nc21	.	-	.	.	160
CCOC(=O)/C=C1\SCC(=O)N1CC(=O)Nc1ccc(OC)c(OC)c1	-	.	-	-	-
Cc1ccc(-n2nnnc2CNC(=O)C(=O)c2c[nH]c3ccccc23)cc1C	.	49	.	.	.
CC(C)[C@H]1CN(C)CCN1Cc1cn(C)nc1-c1cccc(Cl)c1	-	-	-	-	-
COc1ccc(C(=O)N/C(=C\c2ccccc2)C(=O)NC(CCSC)C(=O)O)cc1 (stereo unspecified)	-	-	-	-	-
N=c1c(S(=O)(=O)c2ccc(Cl)cc2)cc2c(=O)n3ccccc3nc2n1CCc1ccccc1	.	-	.	.	50
COc1cccc(C(=O)Nc2ccc3nc(N4CCN(c5ncccn5)CC4)cc(C)c3c2)c1OC	-	.	-	-	.
CC(C)(C)c1csc(N/N=C/c2ccc(O)cc2)n1	.	64	.	.	-
Cc1ccc(S(=O)(=O)C(C#N)c2nc3ccccc3nc2OCCO)cc1 (stereo unspecified)	-	-	-	-	26
COc1ccc(C2C3=C(CCCC3=O)N(CC(=O)O)C3=C2C(=O)CCC3)cc1Br	.	-	.	.	.
COc1cc(/C=C(\C#N)C(=O)Nc2cccc(C(=O)O)c2)ccc1OCc1ccc(F)cc1	.	-	.	.	-
Cc1ccc(C(=O)CNc2ccc(Br)cc2)cc1	-	-	-	-	-
COc1ccc(NC(=O)Nc2ccccn2)cc1OC	-	-	-	-	27
CC(=O)Nc1ccc(NC2=CC(=O)CC(C)(C)C2)cc1	-	-	-	-	50
COCCNC(=S)N/N=C/c1ccc(-c2ccc([N+](=O)[O-])cc2)o1	-	+	-	-	-
O=C(CN1C(=O)c2ccccc2C1=O)Nc1cccc([N+](=O)[O-])c1	-	-	-	-	21
